Measured values as given in ChEMBL document CHEMBL1132168, “Cycloalkanecarboxylic esters derived from lysergol, dihydrolysergol-I, and elymoclavine as partial agonists and antagonists at rat 5-HT2A receptors: pharmacological evidence that the indolo[4,3-fg]quinoline system of the ergolines is responsible for high 5-HT2A receptor affinity” (J Med Chem, 1999).
“And” between values parts separate entries of the source, which are not always exact repeats. Identical values can stand only once.

How the values were obtained:
[1] = molecular target: T1, 5-hydroxytryptamine receptor 2A (Rattus norvegicus, UniProt P14842); test: Effectiveness of compound in blocking 5-hydroxytryptamine 2A receptor-mediated contractions of rat tail artery; type: functional, tissue-based; details: read-out: pA2 (converted)
In short: (§1)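 Endothelium-denuded rat ventral caudal artery segments (4–5 mm), isometric, resting force 5 mN. Segments were primed once with 5-HT 1 μM during 120 min equilibration. Prazosin 30 nM and cocaine 6 μM were present throughout. Two cumulative 5-HT curves were run 60 min apart, the second after 30–60 min with antagonist. pKP by Marano–Kaumann; pA2 by Schild or as apparent pA2. Mean ± SEM, n segments, ≥2 animals.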

[2] = Specificity towards 5-HT2A receptor to that of alpha-1 adrenoceptor.; type: functional
[3] = molecular target: T2, Adrenergic receptor alpha-1 (Rattus norvegicus, UniProt P15823+P23944+P43140); test: Ability to block alpha-1 adrenergic receptor-mediated contractions of rat aorta.; type: functional
T2 sequence (P15823 whole entry): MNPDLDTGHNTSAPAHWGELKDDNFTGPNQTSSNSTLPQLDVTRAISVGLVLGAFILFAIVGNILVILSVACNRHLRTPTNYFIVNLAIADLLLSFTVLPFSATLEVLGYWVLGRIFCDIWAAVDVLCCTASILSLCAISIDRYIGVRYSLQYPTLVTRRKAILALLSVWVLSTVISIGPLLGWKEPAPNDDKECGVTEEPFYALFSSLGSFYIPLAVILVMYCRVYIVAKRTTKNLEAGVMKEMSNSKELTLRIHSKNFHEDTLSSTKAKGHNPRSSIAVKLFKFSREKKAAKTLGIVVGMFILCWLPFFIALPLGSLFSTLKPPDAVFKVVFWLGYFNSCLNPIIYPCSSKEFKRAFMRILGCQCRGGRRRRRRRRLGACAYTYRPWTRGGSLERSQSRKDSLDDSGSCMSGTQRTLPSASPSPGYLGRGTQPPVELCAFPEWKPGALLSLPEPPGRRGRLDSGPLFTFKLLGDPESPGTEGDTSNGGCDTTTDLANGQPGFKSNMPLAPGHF
T2 sequence (P23944 whole entry): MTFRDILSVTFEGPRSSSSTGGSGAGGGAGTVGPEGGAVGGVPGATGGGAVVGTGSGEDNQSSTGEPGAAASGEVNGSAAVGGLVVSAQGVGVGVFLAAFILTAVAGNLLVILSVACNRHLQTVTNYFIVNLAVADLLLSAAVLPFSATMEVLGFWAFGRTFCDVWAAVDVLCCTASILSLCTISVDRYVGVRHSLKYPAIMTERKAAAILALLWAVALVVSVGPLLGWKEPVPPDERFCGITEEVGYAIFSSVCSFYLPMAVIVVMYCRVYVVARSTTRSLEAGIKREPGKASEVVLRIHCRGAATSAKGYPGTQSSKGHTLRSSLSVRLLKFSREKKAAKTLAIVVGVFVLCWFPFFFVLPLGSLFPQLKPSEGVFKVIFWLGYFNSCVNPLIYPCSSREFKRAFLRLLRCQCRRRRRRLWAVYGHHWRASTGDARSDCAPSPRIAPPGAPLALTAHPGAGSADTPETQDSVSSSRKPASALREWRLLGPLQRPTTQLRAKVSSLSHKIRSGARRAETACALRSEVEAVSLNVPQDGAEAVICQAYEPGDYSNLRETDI
T2 sequence (P43140 whole entry): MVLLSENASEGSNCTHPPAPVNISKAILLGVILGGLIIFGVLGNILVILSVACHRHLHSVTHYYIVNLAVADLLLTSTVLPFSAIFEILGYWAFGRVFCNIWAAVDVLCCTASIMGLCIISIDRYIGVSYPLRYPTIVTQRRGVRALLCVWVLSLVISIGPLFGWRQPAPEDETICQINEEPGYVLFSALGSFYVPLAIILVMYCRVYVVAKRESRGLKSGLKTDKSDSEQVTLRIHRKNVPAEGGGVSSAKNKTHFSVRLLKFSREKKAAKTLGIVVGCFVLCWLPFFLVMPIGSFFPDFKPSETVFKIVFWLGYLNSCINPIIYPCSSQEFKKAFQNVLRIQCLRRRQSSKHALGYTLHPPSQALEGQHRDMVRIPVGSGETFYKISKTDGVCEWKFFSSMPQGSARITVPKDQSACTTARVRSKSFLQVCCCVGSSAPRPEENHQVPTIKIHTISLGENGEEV
In short: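 Endothelium-denuded rat thoracic aorta rings (4–6 mm) in modified Krebs-Henseleit, 37 °C, 95% O2/5% CO2, with (R,S)-propranolol 1 μM. Resting force 20 mN. During 140 min equilibration, rings were stimulated twice with (R)-phenylephrine 100 nM. Two cumulative phenylephrine contraction curves were run, without and then with antagonist added 30 min before.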

[4] = molecular target: T1, 5-hydroxytryptamine receptor 2A; test: Blocking 5-HT2A receptor-mediated contractions of rat tail artery; type: functional, tissue-based; details: read-out: pA2 (converted); in short: as §1
[5] = molecular target: 5-hydroxytryptamine receptor 1B (Homo sapiens, UniProt P28222); test: Affinity of compound towards 5-hydroxytryptamine 1B receptor in isolated guinea-pig iliac artery; type: functional, tissue-based, Cavia porcellus; details: target entry is the homologue from another species; read-out: pA2 (converted)
In short: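 Iliac artery segments (1–2 mm), resting force 5 mN. Krebs-Henseleit contained ketanserin 1 μM, mepyramine 0.3 μM, cimetidine 30 μM and cocaine 30 μM. […] Two 5-HT curves were run 80 min apart, the second after 45 min with compound.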

[6] = Specificity of compound towards 5-HT2A receptor to that of 5-HT1B receptor; type: functional
[7] = molecular target: 5-hydroxytryptamine receptor 2A (Rattus norvegicus) (UniProt P14842); test: Intrinsic activity towards 5-HT2A receptor of rat tail artery; type: functional, tissue-based
In short: (§2)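 Endothelium-denuded rat caudal artery segments, resting force 5 mN, with prazosin 30 nM and cocaine 6 μM present. Two cumulative curves were run on each segment 60 min apart: first 5-HT, then the test agonist. pKP was taken from a Kenakin plot of equieffective 5-HT and agonist concentrations. Mean ± SEM from n segments, ≥2 animals.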

[8] = molecular target: 5-hydroxytryptamine receptor 2A (Rattus norvegicus) (UniProt P14842); test: Relative potency towards 5-HT2A receptor of rat tail artery; type: functional, tissue-based; in short: as §2
[9] = molecular target: T1, 5-hydroxytryptamine receptor 2A; test: Partial agonism at 5-HT2A receptor was evaluated in presence of ketanserin (3-10 nM) in isolated rat tail artery; type: functional, tissue-based; details: read-out: pA2 (converted)
In short: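 Rat caudal artery, endothelium removed, with prazosin 30 nM and cocaine 6 μM present. A 5-HT curve was followed after 60 min by a cumulative agonist curve, with ketanserin 3 nM added 30 min beforehand. The rightward shift was compared with that in control segments run without ketanserin.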

[10] = molecular target: 5-hydroxytryptamine receptor 2A (Rattus norvegicus) (UniProt P14842); test: Effectiveness in blocking 5-HT2A receptor-mediated contractions of rat tail artery; type: functional, tissue-based; in short: as §1
[11] = molecular target: 5-hydroxytryptamine receptor 2A (Rattus norvegicus) (UniProt P14842); details: Tail

Chain of 5-hydroxytryptamine receptor 2A (Rattus norvegicus) (P14842 whole entry): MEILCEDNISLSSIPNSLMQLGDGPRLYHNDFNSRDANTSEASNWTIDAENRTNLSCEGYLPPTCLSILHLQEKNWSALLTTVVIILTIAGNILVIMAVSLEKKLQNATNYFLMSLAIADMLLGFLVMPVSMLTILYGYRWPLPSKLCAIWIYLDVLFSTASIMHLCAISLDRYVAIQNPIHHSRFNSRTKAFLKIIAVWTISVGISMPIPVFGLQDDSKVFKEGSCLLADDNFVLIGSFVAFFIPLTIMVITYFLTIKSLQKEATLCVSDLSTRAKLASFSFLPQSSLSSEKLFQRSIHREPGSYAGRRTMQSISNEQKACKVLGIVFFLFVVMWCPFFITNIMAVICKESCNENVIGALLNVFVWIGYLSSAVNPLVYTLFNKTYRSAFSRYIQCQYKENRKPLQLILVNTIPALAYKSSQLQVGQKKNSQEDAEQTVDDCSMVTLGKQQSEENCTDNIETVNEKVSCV
T1 sequence (P14842 whole entry): as above
Chain of 5-hydroxytryptamine receptor 1B (P28222 whole entry): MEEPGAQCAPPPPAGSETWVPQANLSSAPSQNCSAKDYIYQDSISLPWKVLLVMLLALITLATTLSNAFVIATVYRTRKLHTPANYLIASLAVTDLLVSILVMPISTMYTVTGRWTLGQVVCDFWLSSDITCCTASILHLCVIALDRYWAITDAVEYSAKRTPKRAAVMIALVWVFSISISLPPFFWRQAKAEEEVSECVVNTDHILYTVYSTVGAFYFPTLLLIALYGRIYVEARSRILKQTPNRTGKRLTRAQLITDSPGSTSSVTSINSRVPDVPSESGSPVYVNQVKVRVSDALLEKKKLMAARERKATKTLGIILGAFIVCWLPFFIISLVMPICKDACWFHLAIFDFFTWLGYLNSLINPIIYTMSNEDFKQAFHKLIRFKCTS

| SMILES | Kb [1] [nM] | Specificity [2] | pA2 [3] | Kb [4] [nM] | Kb [5] [nM] | Specificity [6] | Intrinsic activity [7] | Relative potency [8] [%] | Kb [9] [nM] | pKp [10] | pKp [11] |
| --- | --- | --- | --- | --- | --- | --- | --- | --- | --- | --- | --- |
| CC(C)n1cc2c3c(cccc31)[C@H]1C[C@@H](COC(=O)C3CC3)CN(C)[C@@H]1C2.O=C(O)/C=C\C(=O)O | 6.03 | 468 | 5.55 |  |  |  |  |  |  |  |  |
| CC(C)n1cc2c3c(cccc31)[C@H]1C=C(CO)CN(C)[C@@H]1C2.O=C(O)/C=C\C(=O)O |  | 2820 | 5.69 | 0.724 | 851 | 1180 |  |  |  |  |  |
| CN1C[C@H](COC(=O)C2CCC2)C=C2c3cccc4[nH]cc(c34)C[C@H]21.O=C(O)/C=C\C(=O)O |  | 174 | 5.52 |  |  |  | 0.13 | 185 | 0.741 | 7.76 and 7.36 |  |
| CC(C)n1cc2c3c(cccc31)C1=C[C@@H](CO)CN(C)[C@@H]1C2.O=C(O)/C=C\C(=O)O |  | 1260 | 6.05 | 0.708 | 209 | 295 |  |  |  |  |  |
| CN1C[C@H](COC(=O)C2CCCCC2)C=C2c3cccc4[nH]cc(c34)C[C@H]21.O=C(O)/C=C\C(=O)O |  | 68 | 5.05 |  |  |  | 0.18 | 49 | 0.661 | 6.92 | 6.88 |
| CC(C)n1cc2c3c(cccc31)C1=C[C@@H](COC(=O)C3CCCCCC3)CN(C)[C@@H]1C2.O=C(O)/C=C\C(=O)O | 17.8 | 661 | 4.93 |  |  |  |  |  |  |  |  |
| CC(C)n1cc2c3c(cccc31)[C@H]1C[C@@H](CO)CN(C)[C@@H]1C2.O=C(O)/C=C\C(=O)O |  | 240 | 6.12 | 3.16 | 1860 | 589 |  |  |  |  |  |
